# Results collected from several papers.
# Each line is one published result; the experiments were not run side by side.
# Target: Serine/threonine-protein kinase PknB (pknB, Mycobacterium tuberculosis, UniProt P9WI81)
Structure (SMILES),assay,conditions,endpoint,result
CC1CCCN1c1nccc(-c2cnn3ncccc23)n1 (centres unmarked),binding,1 µM,remaining binding,100%
Nc1ncnc2occ(-c3ccc(NC(=O)Nc4cc(C(F)(F)F)ccc4F)cc3)c12,cell-free assay,20 µM,remaining signal,66%
COc1cc(Nc2ncc(F)c(Nc3ccc4c(n3)NC(=O)C(C)(C)O4)n2)cc(OC)c1OC,"binding, competition with immobilised ligand",10 µM,inhibition,46%
Nc1ncc(-c2nc(N3CCOCC3)nc(N3CCOCC3)n2)c(C(F)F)n1,cell-free assay,10 µM,remaining signal,66%
C[C@@H]1CN(c2cc(-c3n[nH]c4ccc(OC5(C)CC5)cc34)ncn2)C[C@H](C)O1,"cell-free assay, competition with immobilised ligand",0.1 µM,remaining binding,95%
Cc1ccc(C(=O)Nc2ccc(CN3CCN(C)CC3)c(C(F)(F)F)c2)cc1C#Cc1cnc2cccnn12,cell-free assay,23.5 nM,remaining signal,98%
C[C@H](c1ccnc(Nc2nc3ccc(-c4cc(N(C)C)ncn4)cc3[nH]2)c1)N1CCN(C(=O)CC(F)(F)F)CC1,"cell-free assay, competition with immobilised ligand",0.1 µM,remaining binding,91%
CN(C)c1nccc(-c2cnn3ncccc23)n1,binding,1 µM,remaining binding,76%
